Results: ChEMBL document CHEMBL5523688, “Selective targeting of human TET1 by cyclic peptide inhibitors: Insights from biochemical profiling” (Bioorg Med Chem, 2024)
The source made the active and inactive calls. The rule behind the calls is not given here.

Tests used:
[1] = biological target: T1, Methylcytosine dioxygenase TET1 (Homo sapiens, UniProt Q8NFU7); assay: (§1) Inhibition of N-terminal 3xFlag-tagged recombinant human TET1 catalytic domain (E1418 to V2136 residues) expressed in baculovirus infected Sf9 cells using 5-methylcytosine as substrate preincubated for 10 mins followed by substrate and DNA-cofactor addition measured after 30 mins by Alphascreen assay
Procedure, shortened: (§2)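 TET1 catalytic domain (E1418–V2136, Sf9 baculovirus) at 2 nM was preincubated 10 min with inhibitor (1% DMSO) in HEPES 50 mM pH 7.3, 150 mM NaCl, 0.1% BSA, 0.01% Tween-20. Reaction was started with ascorbate 200 µM, Fe(II) 20 µM, 2OG 20 µM and 5mC ssDNA 10 nM, run 30 min, then EDTA-quenched. Anti-5hmC antibody with AlphaScreen beads, 45–60 min, luminescence read. Three independent replicates.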

[2] = biological target: T1, Methylcytosine dioxygenase TET1; assay: Inhibition of FLAG-tagged human TET1 catalytic domain (E1418 to V2136 residues) expressed in doxycycline induced human U2OS cells assessed as reduction in 5-hydroxymethylcytosine level at 50 to 100 uM incubated for 24 hrs by immunofluorescence assay; assay type: cell-based; settings: dose 50-100 µM
Procedure, shortened: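 U2OS cells stably carrying dox-inducible FLAG-tagged TET1 catalytic domain (E1418–V2136), 5,000/well, seeded 4 h at 37 °C in DMEM with Tet-approved 10% FBS, pen/strep and L-glutamine. Doxycycline 1 µg/mL induction plus compound dosing (1% DMSO final) for 24 h. After fixation, cells were co-stained with anti-5hmC and anti-FLAG antibodies plus DAPI, then imaged. Read-out was mean 5hmC fluorescence in FLAG-positive cells.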

[3] = biological target: T2, Methylcytosine dioxygenase TET3 (Homo sapiens, UniProt O43151); assay: (§3) Inhibition of recombinant human TET3 catalytic domain (E824 to I1795 residues) expressed in baculovirus infected Sf9 cells using 5-methylcytosine as substrate preincubated for 10 mins followed by substrate and DNA-cofactor addition measured after 10 mins by Alphascreen assay
T2 sequence (O43151 whole entry, the tested form may be a part): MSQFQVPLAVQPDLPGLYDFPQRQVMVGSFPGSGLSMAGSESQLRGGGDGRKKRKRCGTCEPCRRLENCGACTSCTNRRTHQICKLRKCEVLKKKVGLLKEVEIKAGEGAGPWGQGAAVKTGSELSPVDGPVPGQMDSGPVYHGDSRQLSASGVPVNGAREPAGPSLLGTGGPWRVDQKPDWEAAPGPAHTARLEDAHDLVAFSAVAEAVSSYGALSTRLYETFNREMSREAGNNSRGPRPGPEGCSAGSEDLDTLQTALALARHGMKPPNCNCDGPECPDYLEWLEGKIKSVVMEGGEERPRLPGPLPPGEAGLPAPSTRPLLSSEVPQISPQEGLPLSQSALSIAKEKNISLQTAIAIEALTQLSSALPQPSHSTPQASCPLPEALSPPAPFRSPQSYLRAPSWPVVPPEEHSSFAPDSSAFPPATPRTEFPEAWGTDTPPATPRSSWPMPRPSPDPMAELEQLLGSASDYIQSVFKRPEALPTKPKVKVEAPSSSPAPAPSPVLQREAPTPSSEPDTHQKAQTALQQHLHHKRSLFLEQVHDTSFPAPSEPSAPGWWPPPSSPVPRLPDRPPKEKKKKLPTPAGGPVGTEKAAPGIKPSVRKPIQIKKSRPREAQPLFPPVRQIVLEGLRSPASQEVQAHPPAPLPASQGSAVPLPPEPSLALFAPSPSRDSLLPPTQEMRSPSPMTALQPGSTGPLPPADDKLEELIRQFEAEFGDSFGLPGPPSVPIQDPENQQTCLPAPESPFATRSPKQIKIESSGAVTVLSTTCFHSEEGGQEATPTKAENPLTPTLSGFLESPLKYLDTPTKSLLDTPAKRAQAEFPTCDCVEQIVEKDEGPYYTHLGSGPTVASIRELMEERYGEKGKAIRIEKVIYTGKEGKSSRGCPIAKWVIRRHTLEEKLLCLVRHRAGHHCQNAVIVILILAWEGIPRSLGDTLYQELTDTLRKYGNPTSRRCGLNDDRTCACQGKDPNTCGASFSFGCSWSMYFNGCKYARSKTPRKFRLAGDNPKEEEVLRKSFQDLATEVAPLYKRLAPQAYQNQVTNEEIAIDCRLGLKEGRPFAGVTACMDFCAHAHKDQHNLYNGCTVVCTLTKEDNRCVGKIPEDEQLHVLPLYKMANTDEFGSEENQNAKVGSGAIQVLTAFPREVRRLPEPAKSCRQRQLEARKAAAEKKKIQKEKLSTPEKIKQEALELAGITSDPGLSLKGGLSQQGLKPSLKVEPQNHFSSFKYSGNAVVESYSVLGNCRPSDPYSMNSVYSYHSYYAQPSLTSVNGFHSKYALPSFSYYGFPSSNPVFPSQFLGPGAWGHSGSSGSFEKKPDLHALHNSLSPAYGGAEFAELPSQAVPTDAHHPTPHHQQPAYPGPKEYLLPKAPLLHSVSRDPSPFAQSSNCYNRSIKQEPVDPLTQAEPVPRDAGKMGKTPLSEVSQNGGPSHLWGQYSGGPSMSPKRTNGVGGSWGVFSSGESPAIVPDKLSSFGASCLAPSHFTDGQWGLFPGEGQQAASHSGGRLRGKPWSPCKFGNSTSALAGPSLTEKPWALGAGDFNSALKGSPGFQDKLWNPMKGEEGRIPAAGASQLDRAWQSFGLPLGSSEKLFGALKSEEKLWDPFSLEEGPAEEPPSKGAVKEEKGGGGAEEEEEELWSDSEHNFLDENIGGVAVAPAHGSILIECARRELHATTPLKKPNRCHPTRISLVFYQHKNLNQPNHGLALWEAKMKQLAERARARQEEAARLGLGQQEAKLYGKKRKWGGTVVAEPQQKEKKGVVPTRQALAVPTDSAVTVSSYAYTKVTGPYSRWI

[4] = biological target: Methylcytosine dioxygenase TET2 (Homo sapiens, UniProt Q6N021); assay: Inhibition of N-terminal His-tagged recombinant human TET2 catalytic domain LCIdel mutant (D1129 to G1936 residues with Y1481 to N1843 replaced by 3 x GGGGS linker) expressed in Escherichia coli BL21 (DE3) using 5-methylcytosine as substrate preincubated for 10 mins followed by substrate and DNA-cofactor addition measured after 10 mins by Alphascreen assay
[5] = test system: Methylcytosine dioxygenase TET2 (Homo sapiens), Q6N021 [UNDEFINED MUTATION]; settings: time 20.0 min
[6] = biological target: T1, Methylcytosine dioxygenase TET1; assay: as §1, with “as substrate assessed as change in pIC50 preincubated for” for “as substrate preincubated for”; settings: time 40.0 min; procedure, shortened: as §2
[7] = biological target: T2, Methylcytosine dioxygenase TET3; assay: as §3, with “as substrate assessed as change in pIC50 preincubated for” for “as substrate preincubated for”; settings: time 20.0 min
[8] = Selectivity ratio of pIC50 for inhibition of N-terminal 3xFlag-tagged recombinant human TET1 catalytic domain (E1418 to V2136 residues) expressed in baculovirus infected Sf9 cells to pIC50 for inhibition of recombinant human TET3 catalytic domain (E824 to I1795 residues) expressed in baculovirus infected Sf9 cells
[9] = biological target: T1, Methylcytosine dioxygenase TET1; assay: Inhibition of FLAG-tagged human TET1 catalytic domain (E1418 to V2136 residues) expressed in doxycycline induced human U2OS cells assessed as reduction in 5-hydroxymethylcytosine level at 30 to 100 uM incubated for 24 hrs by immunofluorescence assay; assay type: cell-based; settings: dose 30-100 µM
Procedure, shortened: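 U2OS cells stably carrying dox-inducible FLAG-tagged TET1 catalytic domain were seeded at 5,000/well in DMEM with Tet-approved FBS (10%), penicillin/streptomycin and L-glutamine, then held 4 h at 37 °C. Induction used doxycycline 1 μg/mL alongside compound (1% DMSO final) for 24 h. Cells were fixed, permeabilised, blocked, immunostained (rabbit polyclonal oxidised-cytosine antibody 1:500, anti-FLAG 1:1000, 16 h) and DAPI-counterstained. Mean staining intensity of FLAG-TET1 cells was imaged.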

SMILES | IC50 ([1]; read-out: IC50) [µM] | IC50 ([1]; read-out: pIC50 (converted)) [µM] | inhibition [2] | IC50 ([3]; read-out: IC50) [µM] | IC50 ([3]; read-out: pIC50 (converted)) [µM] | deltapIC50 [5] | deltapIC50 [6] | deltapIC50 [7] | pIC50 [4] | Ratio pIC50 [8] | inhibition [9]
CC[C@H](C)[C@@H]1NC(=O)[C@H](C)NC(=O)[C@@H](Cc2ccc(O)cc2)NC(=O)CSC[C@@H](C(N)=O)NC(=O)[C@H](CO)NC(=O)[C@H](Cc2c[nH]cn2)NC(=O)[C@H](CCC(=O)O)NC(=O)[C@H](Cc2c[nH]c3ccccc23)NC(=O)[C@H](Cc2c[nH]c3ccccc23)NC(=O)[C@H]([C@@H](C)O)NC(=O)[C@H](Cc2ccc(O)cc2)NC(=O)[C@H](Cc2ccc(O)cc2)NC(=O)[C@H](C)NC(=O)[C@H](Cc2ccc(O)cc2)NC1=O | – | 3.09 | – | – | 11 | -0.31 | -0.97 | -0.32 | 4.38 | – | –
N=C(N)NCCC[C@H](NC(=O)[C@H](CCCNC(=N)N)NC(=O)[C@H](CCCNC(=N)N)NC(=O)[C@H](CCCNC(=N)N)NC(=O)[C@H](CCCNC(=N)N)NC(=O)[C@H](CCCNC(=N)N)NC(=O)[C@H](CCCNC(=N)N)NC(=O)[C@@H](N)CCCNC(=N)N)C(=O)O | – | 0.251 | – | – | > 100 | – | – | – | 6.45 | – | Active
CC[C@H](C)[C@@H]1NC(=O)[C@H](CC(C)C)NC(=O)[C@@H](Cc2ccc(O)cc2)NC(=O)CSC[C@@H](C(N)=O)NC(=O)[C@H](CO)NC(=O)[C@H](Cc2c[nH]cn2)NC(=O)[C@H](CCC(=O)O)NC(=O)[C@H](Cc2c[nH]c3ccccc23)NC(=O)[C@H](Cc2c[nH]c3ccccc23)NC(=O)[C@H]([C@@H](C)O)NC(=O)[C@H](C)NC(=O)[C@H](Cc2ccc(O)cc2)NC(=O)[C@H](C)NC(=O)[C@H](Cc2ccc(O)cc2)NC1=O | – | 9.55 | – | – | 15.5 | -0.4 | -1.46 | -0.46 | 4.3 | – | –
CC[C@H](C)[C@@H]1NC(=O)[C@H](CC(C)C)NC(=O)[C@@H](Cc2ccc(O)cc2)NC(=O)CSC[C@@H](C(N)=O)NC(=O)[C@H](CO)NC(=O)[C@H](Cc2c[nH]cn2)NC(=O)[C@H](CCC(=O)O)NC(=O)[C@H](Cc2c[nH]c3ccccc23)NC(=O)[C@H](Cc2c[nH]c3ccccc23)NC(=O)[C@H]([C@@H](C)O)NC(=O)[C@H](Cc2ccc(O)cc2)NC(=O)[C@H](Cc2ccc(O)cc2)NC(=O)[C@H](C)NC(=O)[C@H](C)NC1=O | – | 10.7 | – | – | 15.8 | -0.48 | -1.51 | -0.47 | 4.22 | – | –
CC[C@H](C)[C@@H]1NC(=O)[C@H](CC(C)C)NC(=O)[C@@H](Cc2ccc(O)cc2)NC(=O)CSC[C@@H](C(N)=O)NC(=O)[C@H](CO)NC(=O)[C@H](Cc2c[nH]cn2)NC(=O)[C@H](C)NC(=O)[C@H](Cc2c[nH]c3ccccc23)NC(=O)[C@H](Cc2c[nH]c3ccccc23)NC(=O)[C@H]([C@@H](C)O)NC(=O)[C@H](Cc2ccc(O)cc2)NC(=O)[C@H](Cc2ccc(O)cc2)NC(=O)[C@H](C)NC(=O)[C@H](Cc2ccc(O)cc2)NC1=O | – | 1.74 | – | – | > 100 | -0.55 | -0.72 | < -1.28 | 4.14 | – | –
N=C(N)NCCC[C@H](NC(=O)[C@H](CCCNC(=N)N)NC(=O)[C@H](CCCNC(=N)N)NC(=O)[C@H](CCC(N)=O)NC(=O)[C@H](CCCNC(=N)N)NC(=O)[C@H](CCCNC(=N)N)NC(=O)[C@H](CCCCN)NC(=O)[C@H](CCCCN)NC(=O)[C@H](CCCNC(=N)N)NC(=O)CNC(=O)[C@@H](N)Cc1ccc(O)cc1)C(=O)O | – | 1.15 | – | – | > 100 | – | – | – | 5.39 | – | Active

Continued, in another order:

IC50 ([1]; read-out: IC50) [µM] | IC50 ([1]; read-out: pIC50 (converted)) [µM] | inhibition [2] | IC50 ([3]; read-out: IC50) [µM] | IC50 ([3]; read-out: pIC50 (converted)) [µM] | deltapIC50 [5] | deltapIC50 [6] | deltapIC50 [7] | SMILES | pIC50 [4] | Ratio pIC50 [8] | inhibition [9]
0.25 | 0.0182 | Active | > 100 | 0.182 | – | – | – | CC[C@H](C)[C@@H]1NC(=O)[C@H](CC(C)C)NC(=O)[C@@H](Cc2ccc(O)cc2)NC(=O)CSC[C@H](C(=O)N[C@@H](Cc2ccc(O)cc2)C(=O)NCC(=O)N[C@@H](CCCNC(=N)N)C(=O)N[C@@H](CCCCN)C(=O)N[C@@H](CCCCN)C(=O)N[C@@H](CCCNC(=N)N)C(=O)N[C@@H](CCCNC(=N)N)C(=O)N[C@@H](CCC(N)=O)C(=O)N[C@@H](CCCNC(=N)N)C(=O)N[C@@H](CCCNC(=N)N)C(N)=O)NC(=O)[C@H](CO)NC(=O)[C@H](Cc2c[nH]cn2)NC(=O)[C@H](CCC(=O)O)NC(=O)[C@H](Cc2c[nH]c3ccccc23)NC(=O)[C@H](Cc2c[nH]c3ccccc23)NC(=O)[C@H]([C@@H](C)O)NC(=O)[C@H](Cc2ccc(O)cc2)NC(=O)[C@H](Cc2ccc(O)cc2)NC(=O)[C@H](C)NC(=O)[C@H](Cc2ccc(O)cc2)NC1=O | 6.91 | – | –
– | 0.417 | – | – | 6.31 | -0.02 | -0.1 | -0.08 | CC[C@H](C)[C@@H]1NC(=O)[C@H](CC(C)C)NC(=O)[C@@H](Cc2ccc(O)cc2)NC(=O)CSC[C@@H](C(N)=O)NC(=O)[C@H](C)NC(=O)[C@H](Cc2c[nH]cn2)NC(=O)[C@H](CCC(=O)O)NC(=O)[C@H](Cc2c[nH]c3ccccc23)NC(=O)[C@H](Cc2c[nH]c3ccccc23)NC(=O)[C@H]([C@@H](C)O)NC(=O)[C@H](Cc2ccc(O)cc2)NC(=O)[C@H](Cc2ccc(O)cc2)NC(=O)[C@H](C)NC(=O)[C@H](Cc2ccc(O)cc2)NC1=O | 4.68 | – | –
– | 0.407 | – | – | 23.4 | – | – | – | CC[C@H](C)[C@@H]1NC(=O)[C@H](CC(C)C)NC(=O)[C@@H](Cc2ccc(O)cc2)NC(=O)CSC[C@@H](C(=O)NCC(=O)N[C@@H](CO)C(=O)NCC(=O)N[C@@H](CO)C(=O)N[C@@H](CC(=O)O)C(=O)N[C@@H](Cc2ccc(O)cc2)C(=O)N[C@@H](CCCCN)C(=O)N[C@@H](CC(=O)O)C(=O)N[C@@H](CC(=O)O)C(=O)N[C@@H](CC(=O)O)C(=O)N[C@@H](CC(=O)O)C(=O)N[C@@H](CCCCN)C(N)=O)NC(=O)[C@H](CO)NC(=O)[C@H](Cc2c[nH]cn2)NC(=O)[C@H](CCC(=O)O)NC(=O)[C@H](Cc2c[nH]c3ccccc23)NC(=O)[C@H](Cc2c[nH]c3ccccc23)NC(=O)[C@H]([C@@H](C)O)NC(=O)[C@H](Cc2ccc(O)cc2)NC(=O)[C@H](Cc2ccc(O)cc2)NC(=O)[C@H](C)NC(=O)[C@H](Cc2ccc(O)cc2)NC1=O | 4.59 | 58 | –
– | 1.23 | – | – | 13.8 | -0.29 | -0.57 | -0.42 | CC(C)C[C@@H]1NC(=O)[C@@H](Cc2ccc(O)cc2)NC(=O)CSC[C@@H](C(N)=O)NC(=O)[C@H](CO)NC(=O)[C@H](Cc2c[nH]cn2)NC(=O)[C@H](CCC(=O)O)NC(=O)[C@H](Cc2c[nH]c3ccccc23)NC(=O)[C@H](Cc2c[nH]c3ccccc23)NC(=O)[C@H]([C@@H](C)O)NC(=O)[C@H](Cc2ccc(O)cc2)NC(=O)[C@H](Cc2ccc(O)cc2)NC(=O)[C@H](C)NC(=O)[C@H](Cc2ccc(O)cc2)NC(=O)[C@H](C)NC1=O | 4.41 | – | –
– | 2.88 | – | – | 5.25 | -0.05 | -0.94 | 0 | CC[C@H](C)[C@@H]1NC(=O)[C@H](CC(C)C)NC(=O)[C@@H](Cc2ccc(O)cc2)NC(=O)CSC[C@@H](C(N)=O)NC(=O)[C@H](CO)NC(=O)[C@H](Cc2c[nH]cn2)NC(=O)[C@H](CCC(=O)O)NC(=O)[C@H](Cc2c[nH]c3ccccc23)NC(=O)[C@H](Cc2c[nH]c3ccccc23)NC(=O)[C@H](C)NC(=O)[C@H](Cc2ccc(O)cc2)NC(=O)[C@H](Cc2ccc(O)cc2)NC(=O)[C@H](C)NC(=O)[C@H](Cc2ccc(O)cc2)NC1=O | 4.65 | – | –
